Reference: ChEMBL document CHEMBL1135612, “Identification of potent and selective small-molecule inhibitors of caspase-3 through the use of extended tethering and structure-based drug design” (J Med Chem, 2002)

How the values were obtained:
[1] = biological target: T1, Caspase-3 (Homo sapiens, UniProt P42574); experiment: Inhibitory activity against Caspase-3
T1 sequence (P42574 whole entry): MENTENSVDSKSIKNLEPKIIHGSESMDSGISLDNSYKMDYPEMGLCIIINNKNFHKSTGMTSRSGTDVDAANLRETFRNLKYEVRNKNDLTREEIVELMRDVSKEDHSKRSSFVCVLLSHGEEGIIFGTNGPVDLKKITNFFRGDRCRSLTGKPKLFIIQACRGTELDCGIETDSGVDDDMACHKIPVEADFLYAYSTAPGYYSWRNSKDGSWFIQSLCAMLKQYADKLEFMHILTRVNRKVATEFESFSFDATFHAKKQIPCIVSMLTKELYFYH

[2] = biological target: T2, Caspase-4 (Homo sapiens, UniProt P49662); experiment: Inhibitory activity against Caspase-4
T2 sequence (P49662 whole entry): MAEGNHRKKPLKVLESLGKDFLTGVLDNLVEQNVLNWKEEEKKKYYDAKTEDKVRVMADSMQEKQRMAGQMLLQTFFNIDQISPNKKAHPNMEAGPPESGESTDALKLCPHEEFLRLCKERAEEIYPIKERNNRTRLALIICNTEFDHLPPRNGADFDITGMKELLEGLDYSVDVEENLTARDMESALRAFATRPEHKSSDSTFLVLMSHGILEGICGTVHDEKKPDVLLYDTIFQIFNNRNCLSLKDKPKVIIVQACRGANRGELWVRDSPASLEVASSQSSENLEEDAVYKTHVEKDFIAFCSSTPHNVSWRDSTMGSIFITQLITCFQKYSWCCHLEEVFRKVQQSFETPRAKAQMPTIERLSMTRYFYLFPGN
How it was run: (§1)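 Human recombinant caspase-1 (3 nM; 4 µM Ac-WEHD-AFC), -2 (17 nM; 40 µM Ac-VDVAD-AFC), -4 (60 nM; 30 µM Ac-WEHD-AFC) or -6 (2 nM; 7 µM Ac-VEID-AFC), final concentrations. Buffer: 25 mM HEPES pH 7.4, 0.1% CHAPS, 50 mM KCl, 5 mM β-ME. Enzyme preincubated 30 min RT with compound titrated in DMSO. Substrate starts reaction. AFC kinetics (ex 365/em 495 nm) read 15 min RT. IC50 from four-parameter fit.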

[3] = biological target: T3, Caspase-5 (Homo sapiens, UniProt P51878); experiment: Inhibitory activity against Caspase-5
T3 sequence (P51878 whole entry): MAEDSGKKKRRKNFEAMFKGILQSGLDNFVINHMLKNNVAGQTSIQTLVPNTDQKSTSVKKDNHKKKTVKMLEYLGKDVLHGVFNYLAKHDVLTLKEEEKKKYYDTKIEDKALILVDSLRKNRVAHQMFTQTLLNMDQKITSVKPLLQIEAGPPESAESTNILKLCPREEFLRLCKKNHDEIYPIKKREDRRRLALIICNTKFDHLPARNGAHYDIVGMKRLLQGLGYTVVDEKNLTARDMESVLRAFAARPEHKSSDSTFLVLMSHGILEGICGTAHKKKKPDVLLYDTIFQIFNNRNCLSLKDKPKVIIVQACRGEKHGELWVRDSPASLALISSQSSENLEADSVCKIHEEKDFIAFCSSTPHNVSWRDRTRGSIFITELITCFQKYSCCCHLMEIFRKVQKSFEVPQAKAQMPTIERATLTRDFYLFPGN
How it was run: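 Recombinant human caspase-5 at 83 nM, final, with 30 µM Ac-WEHD-AFC in 100 mM HEPES pH 7.4, 10% sucrose, 0.1% CHAPS, 200 mM NaCl, 10 mM DTT. Enzyme and DMSO-titrated compound stood together 30 min at RT before substrate addition. Fluorescence (ex 365/em 495 nm) followed kinetically 15 min at RT. IC50 came from a four-parameter curve fit.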

[4] = biological target: T4, Caspase-6 (Homo sapiens, UniProt P55212); experiment: Inhibitory activity against Caspase-6; how it was run: as §1
T4 sequence (P55212 whole entry): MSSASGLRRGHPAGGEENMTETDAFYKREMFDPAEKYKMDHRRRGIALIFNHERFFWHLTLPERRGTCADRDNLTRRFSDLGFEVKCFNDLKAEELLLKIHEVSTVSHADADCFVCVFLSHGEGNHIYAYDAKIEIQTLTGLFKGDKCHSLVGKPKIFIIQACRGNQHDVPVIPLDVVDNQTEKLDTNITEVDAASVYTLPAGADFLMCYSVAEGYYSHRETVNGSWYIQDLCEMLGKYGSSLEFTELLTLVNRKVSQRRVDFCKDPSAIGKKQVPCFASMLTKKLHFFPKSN

[5] = biological target: T5, Caspase-2 (Homo sapiens, UniProt P42575); experiment: Inhibitory activity against of Caspase-2; how it was run: as §1
T5 sequence (P42575 whole entry): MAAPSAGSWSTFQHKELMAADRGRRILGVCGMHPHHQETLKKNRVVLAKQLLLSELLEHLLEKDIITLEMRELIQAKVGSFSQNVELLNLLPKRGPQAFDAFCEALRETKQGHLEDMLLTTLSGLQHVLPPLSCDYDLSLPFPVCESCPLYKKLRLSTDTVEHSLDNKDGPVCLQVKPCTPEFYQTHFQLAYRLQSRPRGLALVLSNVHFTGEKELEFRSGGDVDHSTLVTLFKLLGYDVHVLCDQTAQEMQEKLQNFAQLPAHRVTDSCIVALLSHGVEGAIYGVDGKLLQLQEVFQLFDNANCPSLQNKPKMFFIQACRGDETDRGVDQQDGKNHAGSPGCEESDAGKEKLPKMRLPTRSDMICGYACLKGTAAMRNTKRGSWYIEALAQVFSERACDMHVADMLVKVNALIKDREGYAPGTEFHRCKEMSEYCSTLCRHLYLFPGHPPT

[6] = biological target: T6, Caspase-1 (Homo sapiens, UniProt P29466); experiment: Inhibitory activity against of Caspase-1; how it was run: as §1
T6 sequence (P29466 whole entry): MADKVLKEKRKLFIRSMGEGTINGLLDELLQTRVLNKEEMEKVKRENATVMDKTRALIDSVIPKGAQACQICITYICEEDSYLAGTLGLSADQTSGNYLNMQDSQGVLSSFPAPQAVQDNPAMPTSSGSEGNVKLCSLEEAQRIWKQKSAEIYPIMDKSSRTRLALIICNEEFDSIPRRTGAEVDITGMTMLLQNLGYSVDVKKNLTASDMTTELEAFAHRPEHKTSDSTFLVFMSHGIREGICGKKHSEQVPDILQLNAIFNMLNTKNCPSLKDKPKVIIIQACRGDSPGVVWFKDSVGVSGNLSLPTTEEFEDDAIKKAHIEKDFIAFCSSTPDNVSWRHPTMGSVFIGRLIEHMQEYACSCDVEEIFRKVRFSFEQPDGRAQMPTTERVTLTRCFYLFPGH

[7] = biological target: Caspase-8 (Homo sapiens, UniProt Q14790); experiment: Inhibitory activity against Caspase-8
How it was run: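 In-house expressed, purified human caspase-8 at 10 nM, final, with 3 µM Ac-IETD-AFC in 100 mM HEPES pH 7.4, 10% sucrose, 0.1% CHAPS, 10 mM DTT. Enzyme was preincubated 30 min at RT with DMSO-titrated compound, and substrate started the reaction. Fluorescence (ex 365/em 495 nm) was read kinetically for 15 min at RT. IC50 came from a four-parameter fit.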

[8] = biological target: T7, Caspase-7 (Homo sapiens, UniProt P55210); experiment: Inhibitory activity against Caspase-7
T7 sequence (P55210 whole entry): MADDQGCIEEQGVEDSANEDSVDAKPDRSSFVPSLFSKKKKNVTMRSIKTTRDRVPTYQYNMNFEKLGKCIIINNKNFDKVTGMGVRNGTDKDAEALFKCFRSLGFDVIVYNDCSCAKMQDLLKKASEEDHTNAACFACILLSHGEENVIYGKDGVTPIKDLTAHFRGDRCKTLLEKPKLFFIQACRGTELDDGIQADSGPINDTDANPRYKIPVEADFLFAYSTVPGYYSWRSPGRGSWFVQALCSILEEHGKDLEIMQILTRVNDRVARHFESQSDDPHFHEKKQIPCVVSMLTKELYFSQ
How it was run: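 Caspase-7 assay: 1 nM recombinant human enzyme and 30 µM Ac-DEVD-AFC, final, in 25 mM HEPES pH 7.4, 0.1% CHAPS, 50 mM KCl, 5 mM CaCl2, 5 mM β-ME. Enzyme preincubated 30 min RT with compound titrated in DMSO, then substrate added. Kinetic AFC fluorescence (ex 365/em 495 nm) over 15 min at RT. IC50 by four-parameter fit.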

Sequence of Caspase-8 (Q14790 217-374 limits assumed): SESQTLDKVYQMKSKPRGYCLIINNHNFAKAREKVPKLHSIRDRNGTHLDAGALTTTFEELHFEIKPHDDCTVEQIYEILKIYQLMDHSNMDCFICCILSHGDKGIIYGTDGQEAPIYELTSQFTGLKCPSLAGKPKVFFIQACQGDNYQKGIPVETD
Sequence of Caspase-8 (Q14790 385-479 limits assumed): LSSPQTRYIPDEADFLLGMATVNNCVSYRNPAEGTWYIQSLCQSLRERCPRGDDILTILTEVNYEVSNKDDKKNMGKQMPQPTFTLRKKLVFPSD

Row | Compound | Ki [1] [µM] | Ki [2] [µM] | Ki [3] [µM] | Ki [4] [µM] | Ki [5] [µM] | Ki [6] [µM] | Ki [7] [µM] | Ki [8] [µM]
1 | O=C(O)C[C@H](NC(=O)c1ccc(CNS(=O)(=O)c2ccc(O)c(C(=O)O)c2)s1)C(=O)CSCc1ccccc1Cl | 0.02 | > 100 | 63 | 9.7 | 64 | 3.2 | 0.33 | 0.13
2 | Cc1cc(CNS(=O)(=O)c2ccc(O)c(C(=O)O)c2)sc1C(=O)N[C@@H](CC(=O)O)C(=O)CSCc1ccccc1Cl | 0.04 | 27 | 36 | 2.4 | 37 | 2.7 | 0.71 | 0.94
3 | O=C(O)C[C@H](NC(=O)c1cnc(CNS(=O)(=O)c2ccc(O)c(C(=O)O)c2)nc1)C(=O)CSCc1ccccc1Cl | 0.02 | 22 | 32 | 0.19 | 30 | 25 | 28 | 0.09
4 | CN(Cc1ccc(O)c(C(=O)O)c1)Cc1ccc(C(=O)N[C@@H](CC(=O)O)C(=O)CSCc2ccccc2Cl)s1 | 0.09 | 96 | 98 | 22 | 30 | 12 | 4 | 0.19
5 | O=C(O)C[C@H](NC(=O)c1cnc(CNS(=O)(=O)c2ccc(O)c(C(=O)O)c2)s1)C(=O)CSCc1ccccc1Cl | 0.03 | 13 | 23 | 2.3 | 16 | 8.3 | 19 | 0.09

Other lines, results leading:

Row | Ki [1] [µM] | Ki [2] [µM] | Ki [3] [µM] | Ki [4] [µM] | Ki [5] [µM] | Ki [6] [µM] | Ki [7] [µM] | Ki [8] [µM] | Compound
6 | 0.12 | 38 | 24 | 0.54 | 21 | 1.9 | 0.05 | 0.12 | O=C[C@H](CC(=O)O)NC(=O)c1ccc(CNS(=O)(=O)c2ccc(O)c(C(=O)O)c2)s1
7 | 0.05 | 92 | 22 | 1.4 | 0.96 | – | 0.88 | 0.13 | O=C[C@H](CC(=O)O)NC(=O)c1ccc(CNS(=O)(=O)c2ccc(O)c(C(=O)O)c2)nc1
8 | 0.2 | 21 | 12 | 1 | 9 | 0.16 | 0.15 | 0.47 | O=C[C@H](CC(=O)O)NC(=O)c1ccc(CNS(=O)(=O)c2ccc(O)c(C(=O)O)c2)cc1
